Experimental data of several laboratories.
Compare with care: the assays were run in different laboratories.
Effect on: cell growth or viability

Structure (SMILES)	cell line	technique	time	measurement	value
CC(C)C[C@H](NC(=O)[C@H](Cc1ccccc1)NC(=O)c1cnccn1)B(O)O	OVK18	ATP luminescence	–	IC50	8.8 nM
COc1ccc(-c2ccc(-c3ccc(C(=N)N)nc3)s2)cc1	UO-31	–	–	GI50	1640 nM
CCCc1n(Cc2ccc3ccccc3n2)cc[n+]1Cc1ccc2ccccc2c1	HOP-62	SRB	–	TGI	5380 nM
CN(C)CCOc1ccc(-c2nc(-c3ccncc3)c(-c3ccc4c(c3)CC/C4=N\O)[nH]2)cc1	451Lu	ATP luminescence	72 h	EC50	670 nM
c1ccc(-c2n(Cc3ccc4ccccc4c3)cc[n+]2Cc2ccc3ccccc3c2)cc1	HOP-92	SRB	–	TGI	2280 nM
CC1(C)C(=O)NC2=C1C(=O)C(=O)c1ccccc12	CAL-27	–	72 h	IC50	2880 nM
COc1cc(-c2ccc(-c3ccc(C(=N)N)nc3)s2)cc(OC)c1OC	UO-31	–	–	GI50	1880 nM
Cc1n(Cc2ccc3ccccc3n2)cc[n+]1Cc1ccc2ccccc2c1	HOP-62	SRB	–	TGI	6660 nM
S=C([S][Au-][P+](CCCCCC[P+]([Au-][S]C(=S)n1cccn1)(c1ccccc1)c1ccccc1)(c1ccccc1)c1ccccc1)n1cccn1	UO-31	–	–	GI50	933 nM
CC1(C)CCC(CN2CCN(c3ccc(C(=O)NS(=O)(=O)c4ccc(NCC5CCOCC5)c([N+](=O)[O-])c4)c(Oc4cnc5[nH]ccc5c4)c3)CC2)=C(c2ccc(Cl)cc2)C1	MDCK	–	24 h	EC50	> 50000 nM
c1ccc2cc(Cn3cc[n+](Cc4ccc5ccccc5c4)c3)ccc2c1	HOP-92	SRB	–	TGI	1390 nM
COc1ccc(-c2ccc(-c3ccc(C(=N)N)nc3)s2)cc1Cl	UO-31	–	–	GI50	1550 nM
Nc1ncnc2c1ncn2[C@@H]1O[C@H](CO)[C@@H](O)[C@@H]1O	CAL-27	–	72 h	IC50	> 20000 nM
CCc1n(Cc2ccc3ccccc3n2)cc[n+]1Cc1ccc2ccccc2c1	HOP-62	SRB	–	TGI	7020 nM
Cc1ccc2cncc(N3CCc4c(cc(Cn5ccnc5)cc4-c4cn(C)nc4C(F)(F)F)C3=O)c2c1	K562	ATP luminescence	5 days	GI50	4900 nM
